Source: PubChem BioAssay (several laboratories)
An excerpt weighted towards active compounds, which were near 2% of everything screened.
EBV LMP1 NFkB: inhibitors of Epstein-Barr LMP1-induced NF-kappaB reporter. LMP1-induced NF-kappaB luciferase reporter cells, luminescence. inhibition, % at 12.5 µM. 350,000 tested, 0.69% active. AID 504558; in the data active = inhibition above about 41%
NR2E3 ag-1: NR2E3 (human) agonism; Q9Y5X4; GST-NR2E3/biotin-RetCOR TR-FRET, 1536-well; inhibition of corepressor binding, % at 4.78 µM; 320,000 tested, 0.12% active; AID 2300;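 active = percent inhibition above the cutoff of mean plus 3 SD of all tested compounds, set per screening campaign, cut at about 20% in these data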
Target sequence (Q9Y5X4 whole entry, looked up): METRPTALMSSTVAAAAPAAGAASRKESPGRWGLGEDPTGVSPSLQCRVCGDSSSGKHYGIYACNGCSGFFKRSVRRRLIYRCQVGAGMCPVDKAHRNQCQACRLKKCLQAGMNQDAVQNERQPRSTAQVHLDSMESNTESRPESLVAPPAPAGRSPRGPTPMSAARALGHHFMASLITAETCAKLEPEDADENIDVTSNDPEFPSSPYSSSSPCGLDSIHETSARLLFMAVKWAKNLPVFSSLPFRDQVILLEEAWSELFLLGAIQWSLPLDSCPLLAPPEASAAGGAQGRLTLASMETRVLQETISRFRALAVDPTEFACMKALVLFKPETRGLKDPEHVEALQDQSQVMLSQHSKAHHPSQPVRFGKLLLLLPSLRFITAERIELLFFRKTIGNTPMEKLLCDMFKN
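system = GST-tagged NR2E3 plus biotinylated RetCOR corepressor | input = 1.35 nM GST-NR2E3 | also added = 7 nM biotin-RetCOR | schedule = 5 h incubation at 4 °C | measured by = TR-FRET with europium anti-GST and streptavidin-D2, 340 nm excitation | read-out = percent loss of FRET ratio relative to control wells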
NR2E3 ag-2: agonists of human NR2E3 nuclear receptor. CHO-S Gal4-NCOR/VP16-NR2E3 two-hybrid, luciferase. 360,000 tested, 0.35% active. inhibition of corepressor binding, % at 3.98 µM;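 active = inhibition above the mean of all tested compounds plus 3 SD, cut at about 70% in these data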;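 also: higher means lower luciferase signal from less NR2E3 corepressor binding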
TROY signal inh: blocks TROY-dependent signaling in reporter cells; inhibition, % at 10 µM; 360,000 tested, 0.98% active; AID 1347056; Q293 LMP1-TROYcd NF-kB luciferase reporter, 4 h;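 active = compounds whose plate-normalised and pattern-corrected inhibition of the luciferase reporter signal at the single screening dose is 50% or more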
HIF act: HIF pathway transcriptional activation | U2OS HRE-luciferase reporter, luminescence; normalized: DMSO 0%, desferrioxamine 100% | activation, % at 7.5 µM (by protocol) | 300,000 tested, 0.32% active | AID 1910;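 active = mean activation of at least 10% of the iron chelator positive control signal, with at least half of replicates also reaching 10%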
NR2E3 ag confirm: confirmation of human NR2E3 agonists; shares compounds with NR2E3 ag-2; 2,300 tested, 51% active; inhibition, % at 3.98 µM; AID 624378; CHO-S mammalian two-hybrid NR2E3-NCOR, luciferase luminescence;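 active = average inhibition above a cutoff equal to the mean inhibition of all tested compounds plus one SD, cut at about 70% in these data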
VP16 counter: reduces GAL4-VP16 reporter signal in NR2E3 counterscreen. CHO-S GAL4-VP16 luciferase reporter, luminescence. 2,300 tested, 29% active. inhibition, % at 3.98 µM. shares compounds with NR2E3 ag-2;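 active = mean inhibition above a cutoff equal to the average over all tested compounds plus one standard deviation, cut at about 70% in these data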;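 also: luciferase from a UAS reporter driven by GAL4-VP16 transactivation; higher means less reporter light so more repression of VP16 activity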
Numbers stand for hits; – = inactive; · = no result shown.

SMILES | EBV LMP1 NFkB | NR2E3 ag-1 | NR2E3 ag-2 | TROY signal inh | HIF act | NR2E3 ag confirm | VP16 counter
O=C(CN1CCN(Cc2ccccc2)CC1)Nc1ccc(N2CCOCC2)cc1 | – | – | – | – | – | · | ·
CCOc1ccccc1NC(=O)CN1C(=O)COc2ccc(S(=O)(=O)N3CCOCC3)cc21 | – | – | – | – | – | · | ·
O=C(CNC(=O)c1ccc(S(=O)(=O)N2CCCC2)cc1)N/N=C/c1ccccc1Cl | – | – | – | – | – | · | ·
Fc1ccc(-n2nnnc2-c2cnc(-c3cccs3)nc2C(F)(F)F)cc1 | – | – | 88 | 59 | – | 92 | –
Cn1nnnc1Sc1ncnc2scc(-c3cccc(Br)c3)c12 | 78 | · | – | 67 | · | – | –
COc1ccccc1-c1nnc(Nc2nc3c(OC)cccc3s2)o1 | – | – | 74 | – | – | – | –
CC(NC(=S)Nc1cccc(C(F)(F)F)c1)C(C)(C)C (stereo not drawn) | – | – | – | – | – | · | ·
CC1Cc2cc(S(=O)(=O)NCCc3ccccc3)ccc2N1C(=O)C1CC1 (stereo not drawn) | – | – | – | – | – | 71 | –
CC(C)(C)c1ccc(C(O)c2ncc(-c3ccc(F)cc3)[nH]2)cc1 (stereo not drawn) | · | · | – | – | · | · | ·
COc1cccc(CN(C)C(=O)c2cccc(S(=O)(=O)N3CCN(c4ccc(F)cc4)CC3)c2)c1OC | – | – | – | – | – | 79 | –
Cc1cc(C)c(-c2csc(NC(=O)C3=NN(c4ccccc4)C(=O)CC3)n2)c(C)c1 | – | – | – | – | – | · | ·
O=C(O)CCSc1nnc(-c2ccc3c(c2)OCO3)o1 | – | – | – | 52.3 | – | – | –
O=C(C1CCN(c2ncnc3c2nc2n3CCCCC2)CC1)N1CCN(c2ccccc2F)CC1 | – | – | – | – | – | · | ·
CC1(C)CC(N2CCN(Cc3ccccc3)CC2)=CC(=[N+]2CCCCC2)C1 | – | – | – | – | – | · | ·
COc1ccc(NC(=O)C2Cc3c(-c4ccccc4Oc4ccccc4)ccnc3O2)cc1OC (stereo not drawn) | · | · | – | – | · | · | ·
CCCC(=O)N1CCN(c2ccc(NC(=O)c3ccc([N+](=O)[O-])o3)cc2)CC1 | – | · | – | – | – | – | –
Cc1cccc(C(=O)NC(C(=O)Nc2ccc(S(=O)(=O)Nc3nccs3)cc2)C(C)C)c1 (stereo not drawn) | – | · | – | – | · | · | ·
Cc1ccccc1S(=O)(=O)N1[C@@H](c2ccc(Cl)cc2)C(C(=O)O)=CC[C@H]1c1ccc(Cl)cc1 | – | · | – | – | · | – | –
O=C(NNc1ccccc1)C(=O)NNc1ccccc1 | – | · | – | – | · | – | –
CO/N=C/c1ccc(N2CCN(C(=O)c3ccc(Cl)cc3Cl)CC2)c([N+](=O)[O-])c1 | – | – | 76.1 | – | – | 91.2 | 76.4
COCCNC(=O)C1(C)CCN(C(=O)c2oc3ccccc3c2C)C1 (stereo not drawn) | · | · | – | – | · | · | ·
CCOC(=O)N1CCN(C2CC(=O)N(c3ccc(Cl)c(Cl)c3)C2=O)CC1 (stereo not drawn) | – | – | – | – | · | · | ·
O=C(c1cc(-c2ccc3c(c2)OCO3)on1)N1CCN(c2ccc(F)cc2)CC1 | – | – | – | – | – | · | ·
O=C(C1CCN(S(=O)(=O)c2cccc3nsnc23)CC1)N1CC=C(c2ccccc2)CC1 | – | – | – | – | – | · | ·
CC(=O)Nc1cccc(-c2ccnc3c2CC(C(=O)NCc2ccc(N(C)C)cc2)O3)c1 (stereo not drawn) | · | · | – | – | · | · | ·
SMILES | EBV LMP1 NFkB | NR2E3 ag-1 | NR2E3 ag-2 | TROY signal inh | HIF act | NR2E3 ag confirm | VP16 counter
COc1ccc(NS(=O)(=O)c2ccc(-n3nnc4ccccc43)c([N+](=O)[O-])c2)cc1 | – | – | – | – | – | – | –
O=C(OC(c1ccccc1)c1nccc2ccccc12)c1ccccc1 (stereo not drawn) | – | · | 75.4 | 86.9 | · | 71.1 | –
O=C1CC(NC(=O)C(F)(F)F)=NN1c1ccccc1 | – | – | – | – | – | · | ·
Cc1ccc(C(=O)N2CCN3C(=O)c4ccccc4C23c2ccc(Cl)cc2)cc1 (stereo not drawn) | – | – | 74 | – | – | – | –
Cc1nc(-c2cccc(NC(=O)c3ccco3)c2)cs1 | – | · | – | – | – | · | ·
CCN1/C(=C/C=C/c2oc3ccc(-c4ccccc4)cc3[n+]2CC)Oc2ccc(-c3ccccc3)cc21 | 43.5 | – | 80.1 | – | – | 100.1 | 92.5
Cn1ncc([N+](=O)[O-])c1C(=O)NC1CCCCCC1 | – | · | – | – | – | · | ·
